# Data from ChEMBL document CHEMBL4422636, “Investigation of the structural requirements for N-methyl-D-aspartate receptor positive and negative allosteric modulators based on 2-naphthoic acid” (Eur J Med Chem, 2019).
# Active and inactive are the calls of the source. The calls are words filed in the database; no cut-off is given here.
# What was measured:
# [1] = biological target: Glutamate receptor ionotropic, NMDA 2A (Rattus norvegicus) (UniProt Q00959); experiment: Allosteric modulation of rat GluN2A expressed in Xenopus laevis oocytes assessed as L-glutamate/glycine-induced current response at 100 uM at holding potential -60 mV by two-electrode voltage clamp method relative to L-glutamate/glycine; assay type: cell-based
# Method in brief: (§1)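 GluN1a with one GluN2 subunit; RNAs mixed 1:1–3 molar, 15–30 ng total injected into Xenopus oocytes, which were held in ND-96 at 17°C for 1–5 days. TEVC at −60 mV in 116 mM NaCl, 2 mM KCl, 0.3 mM BaCl2, 5 mM HEPES, pH 7.4. […] Reported as % of agonist-alone response, mean ± s.e.m., n≥4.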
# [2] = Solubility of the compound at 100 uM; assay type: physicochemical
# Method in brief: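 Compounds were inspected for visible precipitation at the concentrations used in the oocyte assays.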
# [3] = biological target: Glutamate receptor ionotropic, NMDA 2C (Rattus norvegicus) (UniProt Q00961); experiment: Allosteric modulation of rat GluN2C expressed in Xenopus laevis oocytes assessed as L-glutamate/glycine-induced current response at 100 uM at holding potential -60 mV by two-electrode voltage clamp method relative to L-glutamate/glycine; assay type: cell-based; method in brief: as §1
# [4] = biological target: Glutamate NMDA receptor; Grin1/Grin2a (Rattus norvegicus) (UniProt P35439+Q00959); experiment: Negative allosteric modulation of rat GluN1/GluN2A expressed in Xenopus laevis oocytes assessed as inhibition of L-glutamate/glycine-induced current response at holding potential -60 mV by two-electrode voltage clamp method relative to untreated control; assay type: cell-based; set-up: concentration or dose not given beside the values
# Method in brief: (§2)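 Oocytes injected with GluN1a plus GluN2A, 2B, 2C or 2D RNA (1:1–3 molar, 15–30 ng total) and kept in ND-96 at 17°C for 1–5 days. TEVC at −60 mV in HEPES-buffered NaCl/KCl/BaCl2 saline, pH 7.4. […] Curves were fitted to give EC50/IC50 and maximal potentiation or inhibition, mean ± s.e.m.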
# [5] = biological target: Ionotropic glutamate receptor NMDA 1/2D (Rattus norvegicus) (UniProt P35439+Q62645); experiment: Negative allosteric modulation of rat GluN1/GluN2D expressed in Xenopus laevis oocytes assessed as inhibition of L-glutamate/glycine-induced current response at holding potential -60 mV by two-electrode voltage clamp method relative to untreated control; assay type: cell-based; set-up: concentration or dose not given beside the values; method in brief: as §2
# [6] = biological target: T1, Glutamate NMDA receptor; Grin1/Grin2c (Rattus norvegicus, UniProt P35439+Q00961); experiment: Negative allosteric modulation of rat GluN1/GluN2C expressed in Xenopus laevis oocytes assessed as inhibition of L-glutamate/glycine-induced current response at holding potential -60 mV by two-electrode voltage clamp method; assay type: cell-based; method in brief: as §2
# [7] = biological target: T2, Glutamate NMDA receptor; Grin1/Grin2a (Rattus norvegicus, UniProt P35439+Q00959); experiment: Negative allosteric modulation of rat GluN1/GluN2A expressed in Xenopus laevis oocytes assessed as inhibition of L-glutamate/glycine-induced current response at holding potential -60 mV by two-electrode voltage clamp method; assay type: cell-based; method in brief: as §2
# [8] = biological target: T3, Glutamate NMDA receptor; Grin1/Grin2c (Rattus norvegicus) (UniProt P35439+Q00961); experiment: Negative allosteric modulation of rat GluN1/GluN2C expressed in Xenopus laevis oocytes assessed as inhibition of 300 uM glutamate/glycine-induced current response at 30 uM at -60 mV holding potential by two-electrode voltage clamp method; assay type: cell-based
# [9] = biological target: T3, Glutamate NMDA receptor; Grin1/Grin2c (Rattus norvegicus); experiment: Negative allosteric modulation of rat GluN1/GluN2C expressed in Xenopus laevis oocytes assessed as inhibition of 10 uM glutamate/glycine-induced current response at 30 uM at -60 mV holding potential by two-electrode voltage clamp method; assay type: cell-based
# [10] = biological target: T4, Ionotropic glutamate receptor NMDA 1/2D (Rattus norvegicus, UniProt P35439+Q62645); experiment: Negative allosteric modulation of rat GluN1/GluN2D expressed in Xenopus laevis oocytes assessed as inhibition of L-glutamate/glycine-induced current response at holding potential -60 mV by two-electrode voltage clamp method; assay type: cell-based; method in brief: as §2
# [11] = biological target: Glutamate receptor ionotropic, NMDA 2B (Rattus norvegicus) (UniProt Q00960); experiment: Allosteric modulation of rat GluN2B expressed in Xenopus laevis oocytes assessed as L-glutamate/glycine-induced current response at 100 uM at holding potential -60 mV by two-electrode voltage clamp method relative to L-glutamate/glycine; assay type: cell-based; method in brief: as §1
# [12] = biological target: Glutamate receptor ionotropic, NMDA 2D (Rattus norvegicus) (UniProt Q62645); experiment: Allosteric modulation of rat GluN2D expressed in Xenopus laevis oocytes assessed as L-glutamate/glycine-induced current response at 100 uM at holding potential -60 mV by two-electrode voltage clamp method relative to L-glutamate/glycine; assay type: cell-based; method in brief: as §1
# [13] = biological target: Glutamate NMDA receptor; Grin1/Grin2b (Rattus norvegicus) (UniProt P35439+Q00960); experiment: Negative allosteric modulation of rat GluN1/GluN2B expressed in Xenopus laevis oocytes assessed as inhibition of L-glutamate/glycine-induced current response at holding potential -60 mV by two-electrode voltage clamp method relative to untreated control; assay type: cell-based; set-up: concentration or dose not given beside the values; method in brief: as §2
# [14] = biological target: T3, Glutamate NMDA receptor; Grin1/Grin2c (Rattus norvegicus); experiment: Negative allosteric modulation of rat GluN1/GluN2C expressed in Xenopus laevis oocytes assessed as inhibition of L-glutamate/glycine-induced current response at holding potential -60 mV by two-electrode voltage clamp method relative to untreated control; assay type: cell-based; set-up: concentration or dose not given beside the values; method in brief: as §2
# [15] = biological target: T5, Glutamate NMDA receptor; Grin1/Grin2b (Rattus norvegicus, UniProt P35439+Q00960); experiment: Negative allosteric modulation of rat GluN1/GluN2B expressed in Xenopus laevis oocytes assessed as inhibition of L-glutamate/glycine-induced current response at holding potential -60 mV by two-electrode voltage clamp method; assay type: cell-based; method in brief: as §2
# [16] = biological target: T4, Ionotropic glutamate receptor NMDA 1/2D; experiment: Positive allosteric modulation of rat GluN1/GluN2D expressed in Xenopus laevis oocytes assessed as potentiation of L-glutamate/glycine-induced current response at holding potential -60 mV by two-electrode voltage clamp method; assay type: cell-based; method in brief: as §2
# [17] = biological target: Glutamate receptor ionotropic, NMDA 2D (Rattus norvegicus) (UniProt Q62645); experiment: Agonist activity at rat GluN2D expressed in Xenopus laevis oocytes assessed as effect on current response at holding potential -60 mV by two-electrode voltage clamp method relative to L-glutamate/glycine; assay type: cell-based; method in brief: as §1
# [18] = biological target: Glutamate receptor ionotropic, NMDA 2B (Rattus norvegicus) (UniProt Q00960); experiment: Agonist activity at rat GluN2B expressed in Xenopus laevis oocytes assessed as effect on current response at holding potential -60 mV by two-electrode voltage clamp method relative to L-glutamate/glycine; assay type: cell-based; method in brief: as §1
# [19] = biological target: Glutamate receptor ionotropic, NMDA 2C (Rattus norvegicus) (UniProt Q00961); experiment: Positive allosteric modulation of rat GluN2C expressed in Xenopus laevis oocytes assessed as potentiation of L-glutamate/glycine-induced current response at holding potential -60 mV by two-electrode voltage clamp method relative to L-glutamate/glycine; assay type: cell-based; set-up: concentration or dose not given beside the values; method in brief: as §2
# [20] = biological target: T5, Glutamate NMDA receptor; Grin1/Grin2b; experiment: Positive allosteric modulation of rat GluN1/GluN2B expressed in Xenopus laevis oocytes assessed as potentiation of L-glutamate/glycine-induced current response at holding potential -60 mV by two-electrode voltage clamp method; assay type: cell-based; method in brief: as §2
# [21] = biological target: Glutamate receptor ionotropic, NMDA 2A (Rattus norvegicus) (UniProt Q00959); experiment: Positive allosteric modulation of rat GluN2A expressed in Xenopus laevis oocytes assessed as potentiation of L-glutamate/glycine-induced current response at holding potential -60 mV by two-electrode voltage clamp method relative to L-glutamate/glycine; assay type: cell-based; set-up: concentration or dose not given beside the values; method in brief: as §2
# [22] = biological target: Glutamate receptor ionotropic, NMDA 2B (Rattus norvegicus) (UniProt Q00960); experiment: Positive allosteric modulation of rat GluN2B expressed in Xenopus laevis oocytes assessed as potentiation of L-glutamate/glycine-induced current response at holding potential -60 mV by two-electrode voltage clamp method relative to L-glutamate/glycine; assay type: cell-based; method in brief: as §2
# [23] = biological target: Glutamate receptor ionotropic, NMDA 2D (Rattus norvegicus) (UniProt Q62645); experiment: Positive allosteric modulation of rat GluN2D expressed in Xenopus laevis oocytes assessed as potentiation of L-glutamate/glycine-induced current response at holding potential -60 mV by two-electrode voltage clamp method relative to L-glutamate/glycine; assay type: cell-based; set-up: concentration or dose not given beside the values; method in brief: as §2
# [24] = biological target: Glutamate receptor ionotropic, NMDA 2A (Rattus norvegicus) (UniProt Q00959); experiment: Agonist activity at rat GluN2A expressed in Xenopus laevis oocytes assessed effect on current response at holding potential -60 mV by two-electrode voltage clamp method relative to L-glutamate/glycine; assay type: cell-based; method in brief: as §1
# [25] = biological target: Glutamate receptor ionotropic, NMDA 2C (Rattus norvegicus) (UniProt Q00961); experiment: Agonist activity at rat GluN2C expressed in Xenopus laevis oocytes assessed effect on current response at holding potential -60 mV by two-electrode voltage clamp method relative to L-glutamate/glycine; assay type: cell-based; method in brief: as §1
# [26] = biological target: T1, Glutamate NMDA receptor; Grin1/Grin2c; experiment: Positive allosteric modulation of rat GluN1/GluN2C expressed in Xenopus laevis oocytes assessed as potentiation of L-glutamate/glycine-induced current response at holding potential -60 mV by two-electrode voltage clamp method; assay type: cell-based; method in brief: as §2
# [27] = biological target: T2, Glutamate NMDA receptor; Grin1/Grin2a; experiment: Positive allosteric modulation of rat GluN1/GluN2A expressed in Xenopus laevis oocytes assessed as potentiation of L-glutamate/glycine-induced current response at holding potential -60 mV by two-electrode voltage clamp method; assay type: cell-based; method in brief: as §2
Structure (SMILES),Activity [1] [%],solubility [2],Activity [3] [%],Activity [4] [%],Activity [5] [%],IC50 [6] [µM],Activity [11] [%],Activity [12] [%],EC50 [16] [µM],Activity [17],Activity [18],Activity [19] [%],EC50 [20] [µM],Activity [21] [%],Activity [22] [%],Activity [23] [%],Activity [24],Activity [25],EC50 [26] [µM],EC50 [27] [µM],further results
O=C(O)c1cc2cc(/C=C/c3ccccc3[N+](=O)[O-])ccc2cc1O,80.5,Soluble,35.1,30.5,79.7,8.2,56.1,26.8,,,,,,,,,,,,,IC50 [7]: 6 µM; Activity [8]: Active; Activity [9]: Active; IC50 [10]: 2.9 µM; Activity [13]: 61.3%; Activity [14]: 80.1%; IC50 [15]: 32.2 µM
C=C(CCC(C)C)c1ccc2cc(C(=O)O)ccc2c1,163,Soluble,349,,,,265,310,72.3,inactive,inactive,137,116,230,417,277,inactive,inactive,26.1,114,
CC(C)CCC(C)c1ccc2cc(C(=O)O)ccc2c1 (racemic),281,Soluble,337,,,,225,317,30.6,inactive,inactive,263,25,277,192,240,inactive,inactive,36.2,39.4,
CC(C)CCCc1ccc2cc(C(=O)O)ccc2c1,171,Soluble,192,,,,171,207,28.9,inactive,inactive,117,34.6,68.6,102,88.4,inactive,inactive,37.2,28,
O=C(O)c1cc2cc(/C=C/c3cccc([N+](=O)[O-])c3)ccc2cc1O,50.5,Soluble,24.4,49.7,70,7.9,28.8,30.7,,,,,,,,,,,,,IC50 [7]: 9.7 µM; IC50 [10]: 1.4 µM; Activity [13]: 66.3%; Activity [14]: 74.4%; IC50 [15]: 9.2 µM
O=C(O)c1ccc2cc(CCCC3CCCC3)ccc2c1,136,Soluble,171,,,,175,161,34.7,inactive,inactive,105,27,38.4,61.9,65.6,inactive,inactive,22.4,7.5,
O=C(O)c1cc2cc(/C=C/c3ccc([N+](=O)[O-])cc3)ccc2cc1O,47.4,Soluble,43.3,54.1,72.3,6.5,53.2,34.4,,,,,,,,,,,,,IC50 [7]: 5.8 µM; IC50 [10]: 2.9 µM; Activity [13]: 48.4%; Activity [14]: 55.9%; IC50 [15]: 11.1 µM
